Laboratory results as given in ChEMBL document CHEMBL1157649, “Cytotoxic 2-benzylidene-6-(nitrobenzylidene)cyclohexanones which display substantially greater toxicity for neoplasms than non-malignant cells” (Bioorg Med Chem, 2010).

Key:
[1] = Cytotoxicity against human HGF cells after 24 hrs; assay type: cell-based; settings: for CC50: hgf, 24 h
Procedure, shortened: (§1)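 Cells (HGF gingival fibroblasts, HPC pulp cells, HPLF periodontal ligament fibroblasts, HSC-2 and HSC-4 squamous carcinoma, HL-60 promyelocytic leukemia) were exposed to graded concentrations for 24 h, up to a maximum of 400 μM. CC50 is the concentration reducing viable cell number by 50%, taken from dose–response curves. Values are from duplicate determinations differing by less than 5%.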

[2] = Cytotoxicity against human HPC cells after 24 hrs; assay type: cell-based; settings: for CC50: hpc, 24 h; procedure, shortened: as §1
Mus musculus [3] = assay: Toxicity in mouse assessed as induction of mortality at 30 to 300 mg/kg, ip; assay type: organism-based; parameters: dose 30-300 mg/kg, route intraperitoneal; settings: in vivo
HSC-4 [4] = assay: Cytotoxicity against human HSC4 cells after 24 hrs; assay type: functional; settings: HSC-4, 24 h; procedure, shortened: as §1
HL-60 [5] = assay: Cytotoxicity against human HL60 cells after 24 hrs; assay type: functional; settings: HL-60, 24 h; procedure, shortened: as §1
HL-60 [6] = assay: Selectivity index, ratio of CC50 for human normal cells to CC50 for human HL60 cells; assay type: functional
Procedure, shortened: (§2)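 The index is the average CC50 toward the three normal cell types (HGF, HPC, HPLF) divided by the CC50 toward the indicated malignant line.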

HSC-2 [7] = assay: Cytotoxicity against human HSC2 cells after 24 hrs; assay type: functional; settings: HSC-2, 24 h; procedure, shortened: as §1
[8] = Cytotoxicity against human HPLF cells after 24 hrs; assay type: cell-based; settings: for CC50: hplf, 24 h; procedure, shortened: as §1
HSC-4 [9] = assay: Selectivity index, ratio of CC50 for human normal cells to CC50 for human HSC4 cells; assay type: functional; procedure, shortened: as §2
HSC-2 [10] = assay: Selectivity index, ratio of CC50 for human normal cells to CC50 for human HSC2 cells; assay type: functional; procedure, shortened: as §2
[11] = Partition coefficient, log P of the compound; assay type: physicochemical; settings: octanol/water
Mus musculus [12] = assay: Neurotoxicity in mouse assessed at 30 to 300 mg/kg, ip after 0.5 hrs; assay type: toxicity, organism-based; parameters: dose 30-300 mg/kg, route intraperitoneal; settings: in vivo
Procedure, shortened: (§3)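 Mice received 30, 100 or 300 mg/kg intraperitoneally and were examined at 0.5 and 4 h for mortality and neurological deficit, following NINDS screening protocols. Results were recorded as the number of mice showing a deficit over the number treated per dose.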

Mus musculus [13] = assay: Neurotoxicity in mouse assessed at 30 to 300 mg/kg, ip after 4 hrs; assay type: toxicity, organism-based; parameters: dose 30-300 mg/kg, route intraperitoneal; settings: in vivo; procedure, shortened: as §3

Row | SMILES | CC50 [1] [µM] | CC50 [2] [µM] | Activity (Mus musculus [3]) | CC50 (HSC-4 [4]) [µM] | CC50 (HL-60 [5]) [µM] | Selectivity Index (HL-60 [6]) | CC50 (HSC-2 [7]) [µM] | CC50 [8] [µM] | Selectivity Index (HSC-4 [9]) | Selectivity Index (HSC-2 [10]) | logP [11] | Activity (Mus musculus [12]) | Activity (Mus musculus [13]) | CC50 at 24 h ([1]; HGF cells) [µM] | CC50 at 24 h ([2]; HPC cells) [µM] | CC50 at 24 h ([8]; HPLF cells) [µM]
1 | O=C1CCCC/C1=C\c1cccc([N+](=O)[O-])c1 | 74 | 49 | Non-toxic | 18 | 5.8 | 10 | 6.6 | 56 | 3.3 | 9.1 |  |  |  |  |  | 
2 | O=C1/C(=C/c2ccc(Cl)cc2)CCC/C1=C\c1cccc([N+](=O)[O-])c1 | 39 | 18 |  | 2.3 | 3.2 | 10 | 2.2 | 38 | 14 | 15 | 5.58 |  |  |  |  | 
3 | COc1ccc(/C=C2\CCC/C(=C\c3ccc([N+](=O)[O-])cc3)C2=O)c(OC)c1OC | > 400 | > 400 | Non-toxic | > 400 | > 400 | 1 | > 400 | > 400 | 1 | 1 |  | Non-toxic | Non-toxic |  |  | 
4 | CN(C)c1ccc(/C=C2\CCC/C(=C\c3ccc([N+](=O)[O-])cc3)C2=O)cc1 | > 400 | > 400 | Non-toxic | > 400 | > 400 |  | 11 | > 400 |  |  | 5.03 |  |  |  |  | 
5 | COc1cc(/C=C2\CCC/C(=C\c3ccc([N+](=O)[O-])cc3)C2=O)cc(OC)c1OC |  |  | Non-toxic | 1.5 | 1.1 | 322 | 0.76 |  | 236 | 466 | 4.56 |  |  | 336 | 347 | 378
6 | COc1ccc(/C=C2\CCC/C(=C\c3ccccc3[N+](=O)[O-])C2=O)cc1 | > 400 | > 400 | Non-toxic | 24 | 26 |  | 11 | 386 |  |  | 4.76 | Non-toxic | Non-toxic |  |  | 
7 | O=C1/C(=C/c2ccccc2)CCC/C1=C\c1cccc([N+](=O)[O-])c1 | 25 | 14 | Non-toxic | 2.4 | 3 | 6.3 | 3.7 | 18 | 7.9 | 5.1 | 4.9 |  |  |  |  | 
8 | Cc1ccc(/C=C2\CCC/C(=C\c3ccccc3[N+](=O)[O-])C2=O)cc1 | > 400 | > 400 |  | 40 | 11 | >36 | 11 | > 400 | >10 | >36 | 5.15 |  |  |  |  | 
9 | COc1cc(OC)c(OC)cc1/C=C1\CCC/C(=C\c2ccc([N+](=O)[O-])cc2)C1=O | > 400 | > 400 | Non-toxic | 250 | 400 | 1 | 67 | > 400 | >1.6 | >6 |  |  |  |  |  | 
10 | CN(C)c1ccc(/C=C2\CCC/C(=C\c3ccccc3[N+](=O)[O-])C2=O)cc1 | > 400 | > 400 |  | > 400 | > 400 | 1 | > 400 | > 400 | 1 | 1 | 4.8 |  |  |  |  | 
11 | O=C1/C(=C/c2ccc(F)cc2)CCC/C1=C\c1ccc([N+](=O)[O-])cc1 | 326 | > 400 | Non-toxic | 15 | 32 |  | 19 | > 400 |  |  | 5.09 |  |  |  |  | 
12 | CN(C)c1ccc(/C=C2\CCC/C(=C\c3cccc([N+](=O)[O-])c3)C2=O)cc1 | > 400 | > 400 | Non-toxic | 71 | 30 |  | 32 | > 400 |  |  | 5 |  |  |  |  | 
13 | O=C1/C(=C/c2ccc(F)cc2)CCC/C1=C\c1ccccc1[N+](=O)[O-] | 82 | 11 | Non-toxic | 2.2 | 3 |  | 2.7 | 67 |  |  |  | Non-toxic | Non-toxic |  |  | 
14 | COc1ccc(/C=C2\CCC/C(=C\c3cccc([N+](=O)[O-])c3)C2=O)cc1 | > 400 | 33 | Non-toxic | 11 | 7.2 | >36 | 4.8 | 354 | >24 | >55 | 4.96 |  |  |  |  | 
15 | COc1cc(OC)c(/C=C2\CCC/C(=C\c3ccc([N+](=O)[O-])cc3)C2=O)c(OC)c1 | > 400 | > 400 | Non-toxic | > 400 | 11 | >36 | > 400 | > 400 | 1 | 1 |  | Non-toxic | Non-toxic |  |  | 
16 | Cc1ccc(/C=C2\CCC/C(=C\c3ccc([N+](=O)[O-])cc3)C2=O)cc1 | > 400 | 92 | Non-toxic | 13 | 27 | >10 | 6.6 | 348 | >22 | >42 | 5.38 |  |  |  |  | 
17 | O=C1CCCC/C1=C\c1ccccc1[N+](=O)[O-] | 218 | 117 | Non-toxic | 29 | 27 | 5.4 | 28 | 103 | 5 | 5.2 |  |  |  |  |  | 
18 | O=C1/C(=C/c2ccc(F)cc2)CCC/C1=C\c1cccc([N+](=O)[O-])c1 | 42 | 38 | Non-toxic | 2.5 | 1 |  | 2.2 | 36 |  |  | 5.07 |  |  |  |  | 
